Screening data: PubChem, several laboratories
TDP2 inh: blocks human TDP2 phosphodiesterase activity | O95551 | recombinant TDP2, T5PNP hydrolysis, p-nitrophenol absorbance 415 nm | inhibition, % at 12.8 µM | 370,000 tested, 0.34% active | AID 720702;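 active = inhibition above the mean of all tested compounds plus 3 SD, set per campaign, cut at about 25% in these data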
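Read-out basis: percent inhibition. System: recombinant human TDP2. Buffer or medium: Mg2+-containing Tris-HCl buffer, pH 7.5. Repeats: single replicate. Timing: reaction 2 h, 37 °C. Benchmarks: high control without enzyme, low control DMSO plus TDP2. Probe or stimulus: 5 mM T5PNP. Doses: 12.8 µM only. Measured by: epi absorbance of p-nitrophenol freed from T5PNP by hydrolysis.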
PAD4 inh: blocks human protein arginine deiminase 4. Q9UM07. recombinant PAD4, RCA probe fluorescence polarization. inhibition, % at 6.36 µM. 330,000 tested, 0.41% active. AID 485272;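 active = percent inhibition above a cutoff equal to the mean of all tested compounds plus 3 SD, cut at about 15% in these data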
Apaf-1 inh: inhibitors of human Apaf-1 apoptosome; O14727; reconstituted apoptosome caspase-3 activity, DEVD-Rh110 fluorescence; inhibition, % at 20 µM; 330,000 tested, 0.71% active; AID 489030; active = inhibition of at least 40% at 20 µM
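Material: reconstituted apoptosome with Apaf-1, cytochrome c, caspase-9, procaspase-3, dATP; medium: pH 7.5 Hepes buffer with CHAPS, BSA, DTT; also added: cytochrome c and DEVD-Rh110 substrate; timing: 30 min plus 50 min, RT; signal: Rh110 fluorescence intensity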
GSTO1 inh: counter-screen for RBBP9 inhibitors: inhibitors of human GSTO1; P78417; recombinant GSTO1, activity-based probe fluorescence polarization; inhibition, % at 5.96 µM; 300,000 tested, 1.1% active; AID 1974;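 active = inhibition above the campaign mean inhibition plus 3 SD, cut at about 35% in these data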
Target sequence (P78417 whole entry, looked up): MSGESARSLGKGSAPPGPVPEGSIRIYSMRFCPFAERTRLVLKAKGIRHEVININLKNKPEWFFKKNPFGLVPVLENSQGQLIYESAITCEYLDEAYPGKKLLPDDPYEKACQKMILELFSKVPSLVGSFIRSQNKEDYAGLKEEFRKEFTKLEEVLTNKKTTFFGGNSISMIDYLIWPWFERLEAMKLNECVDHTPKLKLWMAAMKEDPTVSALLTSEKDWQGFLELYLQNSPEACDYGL
SIAE inh: human SIAE inhibition, primary screen; AID 1053197; Q9HAT2; 370,000 tested, 0.69% active; SIAE FP-Rh probe binding, fluorescence polarization; inhibition, % at 9.66 µM;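 active = inhibition above a cutoff: mean of compounds within the control limits plus 3 SD of those, cut at about 17% in these data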
TCR-CD3 inh: inhibitors of human TCR-CD3 interaction; TAMRA-labeled TCR probe fluorescence, biochemical; inhibition, % at 9.4 µM; 360,000 tested, 0.37% active; AID 651800; in the data active = inhibition above about 19%;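 also: recombinant mutant TCR 2C K166C tagged with TAMRA read by polarization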
Apaf-1 inh conf2: Apaf-1 inhibition, single-dose confirmed; shares compounds with Apaf-1 inh; reconstituted apoptosome, caspase-3 DEVD-Rh110 fluorescence; inhibition, % at 20 µM; 1,800 tested, 25% active; AID 504614;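 active = mean inhibition of at least 40% at 20 µM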
Rh110 quench: interferes with Rh110 fluorescence, flagging false Apaf-1 inhibitors | shares compounds with Apaf-1 inh | Rh110 fluorescence interference, quenched caspase reaction | activation (fluorescence interference), % at 20 µM | 1,800 tested, under 10 active | AID 504615;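 active = signal rise of 40% or more at 20 µM, treated as a fluorescence artifact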
Apaf1 inh interf: shows fluorescence interference in the Apaf-1 inhibitor assay format | shares compounds with Apaf-1 inh | fluorescence interference counterscreen, Apaf-1 assay format | IC50, µM | 460 tested, under 10 active | AID 588538; call rule not given here
Each line names hits and unclear results; the compound was inactive in the other large screens (follow-up assays come after a bar, where shown). Rows were chosen to be rich in hits. Some 2.4% of all compounds tested hit in one or more screens of this group.

CCc1noc(C)c1C(=O)N1CCN(S(=O)(=O)c2c(C)cc(C)cc2C)CC1	Apaf-1 inh 57 (no result: GSTO1 inh) | Apaf-1 inh conf2 inactive | Rh110 quench inactive
COc1ccc(CNS(=O)(=O)CCNC(=O)c2ccc3c(c2)OCO3)cc1	none
COc1cccc(C(c2nnnn2C2CCCCC2)N2CCN(C/C=C/c3ccccc3)CC2)c1OC (stereo not drawn)	none (no result: PAD4 inh, Apaf-1 inh, GSTO1 inh)
COc1ccc2c(ccc[n+]2CC(=O)c2ccccc2)c1	none (no result: PAD4 inh, GSTO1 inh)
O=C(COC(=O)c1ccc[nH]c1=O)NC1CCCCCC1	none
O=C(NCCCN1CCCCC1)C1CCC(=O)N1CCc1ccccc1 (stereo not drawn)	none
COc1ccc(OC)c2c1cc(C(=O)N[C@H](C(=O)N1CCC[C@H]1C(=O)O)C(C)C)n2C	Apaf-1 inh 52 | Apaf-1 inh conf2 inactive | Rh110 quench inactive
Cc1ccc2[nH]c3c(c2c1)CN(C(=O)CN1CCN(c2cccc(C)c2C)CC1)CC3	Apaf-1 inh 42.6 | Apaf-1 inh conf2 inactive | Rh110 quench inactive
C/C(=N\OCC(=O)Nn1c(C)nc2ccccc2c1=O)c1ccccc1	none
CCN1CCN(c2ccc(NC(=O)c3cc4ccccc4cc3OC)cc2C)CC1	Apaf-1 inh 51.1 (no result: GSTO1 inh) | Apaf-1 inh conf2 inactive | Rh110 quench inactive
CCc1nc2ccc(C(=O)N3CCN(c4ccccc4)CC3)cc2nc1CC	none
O=S(=O)(/N=C/N1CCOCC1)c1ccc(Cl)cc1	Apaf-1 inh 43 | Apaf-1 inh conf2 inactive | Rh110 quench inactive
CN(Cc1ccccc1)c1oc(-c2ccco2)nc1C#N	Apaf-1 inh 41 | Apaf-1 inh conf2 inactive | Rh110 quench inactive
Clc1ccccc1OCc1nn2c(-c3ccncc3)nnc2s1	Apaf-1 inh 41 | Apaf-1 inh conf2 50 | Rh110 quench inactive | Apaf1 inh interf inactive
O=C(OCC(=O)N1CCN(S(=O)(=O)c2ccc(Cl)cc2)CC1)c1ccc([N+](=O)[O-])o1	Apaf-1 inh 69.1 | Apaf-1 inh conf2 inactive | Rh110 quench inactive
CCCn1c(SCC(=O)NCc2ccccc2)n[nH]c1=O	none
Cc1ccc(S(=O)(=O)N2CCC(C(=O)OCC(=O)N(C)CC(=O)Nc3ccc(F)cc3)CC2)cc1C	Apaf-1 inh 51.6 | Apaf-1 inh conf2 inactive | Rh110 quench inactive
CCCCCCCCCn1c2c(c(=N)c3c1CCC3)CCCC2	Apaf-1 inh 51 (no result: TDP2 inh, PAD4 inh, GSTO1 inh, SIAE inh, TCR-CD3 inh) | Apaf-1 inh conf2 inactive | Rh110 quench inactive
COc1ccc2c(c1)Cc1sc(NC(=O)c3ccccc3)nc1-2	Apaf-1 inh 83.5 | Apaf-1 inh conf2 60.2 | Rh110 quench inactive | Apaf1 inh interf inactive
COc1ccc([C@@H]2CC=C(C(=O)O)[C@H](c3ccc(Cl)cc3)N2S(=O)(=O)c2ccccc2C)cc1	none
CC(NC(=O)c1cccc(S(=O)(=O)N(C)c2ccccc2)c1)c1cccnc1 (stereo not drawn)	none (no result: GSTO1 inh)
CCC(=O)N(CCc1ccccc1C)Cc1cc2cc3c(cc2[nH]c1=O)OCO3	Apaf-1 inh 41 | Apaf-1 inh conf2 inactive | Rh110 quench inactive
CCOC(=O)N1CCN(C(=O)C[C@H]2C[C@@]3(C(=O)OC)C(=C[C@H](C4CCCC4)O[C@@H]3C)N(CCc3ccc(OC)c(OC)c3)C2=O)CC1	none (no result: PAD4 inh, Apaf-1 inh, GSTO1 inh, TCR-CD3 inh)
CCN(CC)C(=O)C1=C(C)N(CCCN2CCCC2=O)C(=O)C(CC(=O)NC2CC2)C1 (stereo not drawn)	none (no result: PAD4 inh, Apaf-1 inh, GSTO1 inh)
CCCCNC(=O)CNC(=O)c1nn(-c2ccc(OC)cc2OC)c(=O)c2ccccc12	none
CCN1CCN(c2ccc(S(=O)(=O)N3CCCCC3)cc2NC(=O)COc2ccc(Cl)c(C)c2)CC1	Apaf-1 inh 44.7 | Apaf-1 inh conf2 inactive | Rh110 quench inactive
O=C1CCC(=O)N1OCCCOc1ccc2c(c1)CCC2	none
CC1C2(C)OC(=N)C(C#N)(C(C)O2)C1(C#N)C#N (stereo not drawn)	none (no result: TDP2 inh, SIAE inh, TCR-CD3 inh)
Cc1cc2oc3cc(NCCC4CCCN4C)ccc3c(=O)c2cc1C (stereo not drawn)	Apaf-1 inh 44 | Apaf-1 inh conf2 inactive | Rh110 quench inactive
CCCCCCCCCCCCCCCC[n+]1cccc(C(=O)N(CC)CC)c1	Apaf-1 inh 74.1 | Apaf-1 inh conf2 72.1 | Rh110 quench inactive | Apaf1 inh interf inactive
